An excerpt weighted towards active compounds, which were near 1.5% of everything screened.
APJ agonist = activates the human apelin receptor APJ; P35414; CHO-K1 APJ PathHunter beta-arrestin, luminescence; 0% DMSO wells, 100% apelin; activation, % at 20 µM; 330,000 compounds, 0.11% hits;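 active = activation more than six SD over the plate average, tested at 20 µM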
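Assay system – PathHunter CHO-K1 APJ (AGTRL-1) beta-arrestin reporter cells · Compound – one dose, 20 µM compound, 1% DMSO · Timing – compound 90 min 25 °C, reagent 1 h · Measured by – luminescence from split beta-galactosidase complementation, Galacton Star/Emerald II substrate · Measure – beta-arrestin recruitment to APJ as agonist activity, luminescent signal · Benchmarks – DMSO vs Apelin-13 10 nM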
APJ antagonist = blocks the human apelin receptor APJ; CHO-K1 APJ beta-arrestin complementation, luminescence; 330,000 compounds, 0.32% hits; inhibition, % at 20 µM; P35414;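 active = inhibition above about 40% at 20 µM, limit read from the data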;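 note: cells challenged with 10 nM apelin-13 agonist together with compound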
CCR6 antag = CCR6 (human) receptor antagonism. P51684. CHO-K1 CCR6 PathHunter beta-arrestin, luminescence, CCL20-stimulated. inhibition, % at 20 µM. 340,000 compounds, 0.49% hits. AID 493098;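 active = compounds whose inhibition of the agonist-driven luminescence signal at 20 µM reaches about 50%, limit read from the data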;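 note: cells stimulated with CCL20 at 14 nM final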
CXCR6 inh = inhibitors of human CXCR6 receptor; O00574; CHO-K1 PathHunter CXCR6 beta-arrestin, luminescence; inhibition, % at 20 µM; 360,000 compounds, 0.36% hits; in the data active = inhibition above about 34%, passing the limit was not always enough;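 note: antagonist mode with CXCL16 agonist at 10 nM final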
Target sequence (O00574 whole entry, looked up): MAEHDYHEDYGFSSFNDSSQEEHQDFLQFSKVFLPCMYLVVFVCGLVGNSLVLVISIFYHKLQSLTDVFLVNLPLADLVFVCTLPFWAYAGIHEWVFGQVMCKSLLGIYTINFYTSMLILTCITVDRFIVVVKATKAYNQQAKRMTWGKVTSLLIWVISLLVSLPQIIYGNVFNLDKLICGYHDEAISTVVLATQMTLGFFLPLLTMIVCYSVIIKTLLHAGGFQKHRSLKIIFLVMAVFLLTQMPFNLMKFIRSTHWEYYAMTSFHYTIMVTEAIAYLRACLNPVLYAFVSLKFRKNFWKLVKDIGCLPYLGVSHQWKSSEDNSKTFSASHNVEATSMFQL
EBI2 antag = blocks human EBI2 receptor beta-arrestin signaling; P32249; EBI2 beta-arrestin recruitment, luminescence, 7a,25-OHC stimulated; inhibition, % at 5 µM; 360,000 compounds, 0.81% hits; AID 651636; in the data active = inhibition above about 38%;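 note: enzyme fragment complementation signal reports receptor beta-arrestin coupling in cells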
EBI2 conf = EBI2 (human) antagonism, single concentration confirmation | shares compounds with EBI2 antag | EBI2 beta-arrestin luminescence, 7a,25-OHC antagonism | inhibition, % at 5 µM | 2,400 compounds, 29% hits | AID 651997;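 active = inhibition of at least 50%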
EBI2 agonist = EBI2 agonism counter-screen | shares compounds with EBI2 antag | EBI2-expressing cells, agonist mode, luminescence, 60 min; 0% vehicle, 100% 7α,25-dihydroxycholesterol control | activation, % at 5 µM | 2,400 tested, under 10 active | AID 652000;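 active = activation of at least 50%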
bGal cs = counter-screen for EBI2 antagonists: E. coli beta-galactosidase inhibition. purified beta-galactosidase, luminescent Galacton Star, 15 min. shares compounds with EBI2 antag. 2,400 compounds, 1% hits. inhibition, % at 5 µM. AID 652176;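 active = replicate-average signal at least 3 plate SD below neutral wells, shown as high inhibition, flagging enzyme-inhibiting false positives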;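 note: higher means stronger loss of beta-gal luminescence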
Numbers stand for hits.

For Cc1ccc(S(=O)(=O)NCCC(=O)NCCOc2ccccc2)cc1 the results were APJ agonist inactive, APJ antagonist inactive, CCR6 antag inactive, CXCR6 inh inactive and EBI2 antag inactive.
O=C(/C=C/c1ccc(Cl)cc1Cl)N1CCN(c2ccc([N+](=O)[O-])c(N3CCOCC3)c2)CC1 was read as APJ agonist inactive, APJ antagonist inactive, CCR6 antag inactive, CXCR6 inh inactive, EBI2 antag 61, EBI2 conf inactive, EBI2 agonist inactive and bGal cs inactive.
`O=C(NCc1cccnc1)c1csc([C@H]2C[C@H](O)[C@@H](CO)O2)n1` gave CXCR6 inh inactive and EBI2 antag inactive.
`O=C(Nc1nnc(-c2ccco2)o1)c1ccc(Cl)s1` gave APJ agonist inactive, APJ antagonist inactive, CCR6 antag inactive, CXCR6 inh inactive and EBI2 antag inactive.
`Cc1cccc(C)c1NC(=O)C1(C)CN(S(C)(=O)=O)CC(=O)N1CCc1ccc(O)cc1` (stereo not given) gave EBI2 antag inactive.
O=C(COc1ccc(Cl)cc1)N1CCN(Cc2ccc3c(c2)OCO3)CC1 was read as APJ agonist inactive, APJ antagonist inactive, CCR6 antag inactive, CXCR6 inh inactive, EBI2 antag 87, EBI2 conf 61, EBI2 agonist inactive and bGal cs inactive.
`Cc1ccc(/C=C/C(=O)NCCCc2ccccc2)cc1` gave APJ agonist inactive, APJ antagonist inactive, CCR6 antag inactive, CXCR6 inh inactive, EBI2 antag 49, EBI2 conf inactive, EBI2 agonist inactive and bGal cs inactive.
For CC(=O)Nc1ccc(Nc2cc(C)nc3c(-c4ccc(Cl)cc4)c(C)nn23)cc1 the results were APJ agonist inactive, APJ antagonist inactive, CCR6 antag inactive, CXCR6 inh inactive, EBI2 antag 46, EBI2 conf inactive, EBI2 agonist inactive and bGal cs inactive.
Screening COc1cc2nc(SCc3ccc(Cl)cc3Cl)n(Cc3cccs3)c(=N)c2cc1OC returned APJ agonist inactive, APJ antagonist inactive, CCR6 antag inactive, CXCR6 inh inactive, EBI2 antag 43, EBI2 conf inactive, EBI2 agonist inactive and bGal cs inactive.
`COc1ccc(OCCN2CCC(C(=O)NC(c3ccccc3)c3ccc4ccccc4n3)CC2)cc1` (stereo not given) gave CXCR6 inh inactive, EBI2 antag 49, EBI2 conf inactive, EBI2 agonist inactive and bGal cs inactive.
Cc1ccc(C(=O)NNC(=O)CSc2nnc(-c3ccccc3)n2Cc2ccccc2)cc1 was read as APJ agonist inactive, APJ antagonist inactive, CCR6 antag inactive, CXCR6 inh inactive, EBI2 antag 96.0, EBI2 conf 88.7, EBI2 agonist inactive and bGal cs inactive.
CCNC(=O)C[C@@H]1C=C[C@@H](NS(=O)(=O)c2ccc(F)cc2)[C@@H](CO)O1 was read as EBI2 antag inactive.
`O=C1C=C(c2ccc(OC(F)(F)F)cc2)C[C@@H](c2ccc(F)cc2)C1` gave APJ agonist inactive, APJ antagonist inactive, CCR6 antag inactive, CXCR6 inh inactive, EBI2 antag 52.1, EBI2 conf inactive, EBI2 agonist inactive and bGal cs inactive.
COc1ccc(OCCN2CCC(C(=O)NC(c3ccc(OC)cc3)c3ccccn3)CC2)cc1 (stereo not given) was read as CXCR6 inh inactive and EBI2 antag inactive.
`O=C(Nc1ccc(Oc2ccccc2)nc1)C1CCCCN1Cc1ccc(O)cc1` (stereo not given) gave APJ agonist inactive, APJ antagonist inactive, CXCR6 inh inactive, EBI2 antag 86, EBI2 conf 55, EBI2 agonist inactive and bGal cs inactive.
For COc1cc(CCC(=O)N2CCN(S(=O)(=O)c3ccc(C)c(C)c3)CC2)cc(OC)c1OC the results were APJ agonist inactive, APJ antagonist inactive, CCR6 antag inactive, CXCR6 inh inactive and EBI2 antag inactive.

Bioassay records: PubChem, Sanford-Burnham Center for Chemical Genomics
